For three compounds, Activity and inhibition results are on record in ChEMBL document CHEMBL5712885, “A chromatin activity-based chemoproteomic approach reveals a transcriptional repressome for gene-specific silencing” (Nat Commun, 2014).

For data set [1], the system named is RAW264.7. The data set is described as follows: Cytotoxicity against mouse RAW264.7 cells assessed as reduction in cell survival at 1 uM after 9 days Giemsa staining based assay. Type of data set: toxicity. The settings on record: raw264.7, 216 h, time 9 day. The essentials:
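Raw264.7 cells plated at 50, 100 and 200 viable cells in duplicate wells, primed 48 h with 100 ng ml⁻¹ LPS, then given fresh media containing 1 μM inhibitor. Grown 9 days, then fixed in methanol-acetic acid (3:1) and stained 30 min with 10% Giemsa. Colonies over 20 cells counted. Survival expressed as percent of colonies on plates without LPS or inhibitor.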

Data set [2] concerns the target T1, Histone-lysine N-methyltransferase EHMT2 (Mus musculus) (UniProt Q9Z148).
T1 sequence (whole entry): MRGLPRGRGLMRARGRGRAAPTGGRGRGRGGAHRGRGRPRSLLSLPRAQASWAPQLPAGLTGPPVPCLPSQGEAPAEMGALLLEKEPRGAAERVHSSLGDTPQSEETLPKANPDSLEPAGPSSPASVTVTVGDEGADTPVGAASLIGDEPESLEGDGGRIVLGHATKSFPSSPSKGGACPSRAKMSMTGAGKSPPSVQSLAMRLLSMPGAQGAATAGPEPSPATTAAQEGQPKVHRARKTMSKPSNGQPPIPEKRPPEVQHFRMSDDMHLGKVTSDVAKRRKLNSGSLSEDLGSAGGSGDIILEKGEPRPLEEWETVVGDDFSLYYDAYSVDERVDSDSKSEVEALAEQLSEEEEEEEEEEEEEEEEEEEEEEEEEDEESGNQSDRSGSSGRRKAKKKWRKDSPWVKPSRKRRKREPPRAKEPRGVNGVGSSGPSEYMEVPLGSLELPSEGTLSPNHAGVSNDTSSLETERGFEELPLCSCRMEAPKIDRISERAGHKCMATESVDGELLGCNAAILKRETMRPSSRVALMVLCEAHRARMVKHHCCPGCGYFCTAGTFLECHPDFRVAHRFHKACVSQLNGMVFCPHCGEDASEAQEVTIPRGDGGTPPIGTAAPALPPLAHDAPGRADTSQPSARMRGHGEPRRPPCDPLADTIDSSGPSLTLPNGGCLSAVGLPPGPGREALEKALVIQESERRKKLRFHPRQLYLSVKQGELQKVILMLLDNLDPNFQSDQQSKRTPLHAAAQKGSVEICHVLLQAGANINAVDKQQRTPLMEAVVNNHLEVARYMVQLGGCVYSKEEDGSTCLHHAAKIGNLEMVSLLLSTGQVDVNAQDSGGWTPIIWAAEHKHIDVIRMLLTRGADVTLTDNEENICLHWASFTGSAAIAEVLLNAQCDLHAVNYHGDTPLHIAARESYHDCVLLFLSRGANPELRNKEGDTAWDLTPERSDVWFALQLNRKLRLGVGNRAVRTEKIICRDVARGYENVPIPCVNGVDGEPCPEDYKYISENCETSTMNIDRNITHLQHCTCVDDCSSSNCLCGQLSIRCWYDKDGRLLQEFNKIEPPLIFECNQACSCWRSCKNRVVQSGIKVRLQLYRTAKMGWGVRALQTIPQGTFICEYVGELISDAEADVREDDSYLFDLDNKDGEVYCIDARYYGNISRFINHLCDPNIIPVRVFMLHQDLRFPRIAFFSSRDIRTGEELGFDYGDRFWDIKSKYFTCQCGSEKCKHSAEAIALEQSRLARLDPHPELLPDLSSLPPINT
The following applies: C57BL/6, BMDM, dose 250.0 nM, time 16.0 hrs.

In data set [3] the target is T1, Histone-lysine N-methyltransferase EHMT2 (Mus musculus). The following applies: C57BL/6, BMDM, dose 250.0 nM, time 16.0 hrs. The source holds these as a separate data set.
For data set [4] the target is unchanged. The settings on record: C57BL/6, RAW264.7, dose 250.0 nM, time 16.0 hrs.
The target is the same in data set [5]. The following applies: C57BL/6, RAW264.7, dose 250.0 nM, time 16.0 hrs. This is another data set of the same source.
For data set [6] the target is unchanged. The settings on record: C57BL/6, BMDM, dose 250.0 nM, time 16.0 hrs. The source holds these as a separate data set.
For data set [7] the target is unchanged. The following applies: C57BL/6, BMDM, dose 250.0 nM, time 16.0 hrs. The source holds these as a separate data set.
Data set [8] relates to RAW264.7. The experiment in a line: Down regulation of c-Myc protein expression in LPS tolerant mouse RAW264.7 cells with G9a overexpression at 1 ug/ml upto 90 mins in presence of LPS by immunoblot analysis. The settings on record: dose 1.0 µg/ml. Type of data set: functional, cell-based. (In general: In western blotting, separated proteins are transferred to a membrane and probed.)

Data set [9] relates to RAW264.7. The experiment in a line: Down regulation of c-Myc protein expression in LPS tolerant mouse RAW264.7 cells at 1 ug/ml upto 90 mins in presence of LPS by immunoblot analysis. The class given is functional, cell-based. The settings on record: dose 1.0 µg/ml. The essentials:
(§1)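 Raw264.7 cells (shRNA G9a-knockdown line with ≥90% knockdown, or empty-vector control) primed with 100 ng ml⁻¹ LPS for 24 h, then given 1 µg ml⁻¹ cycloheximide for indicated times. c-Myc was detected by anti-c-Myc immunoblot with γ-tubulin loading control. Bands were quantified by densitometry and plotted, and half-life was read from the fitted curve.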

The subject of data set [10] is RAW264.7. The experiment in a line: Down regulation of c-Myc protein expression in LPS tolerant mouse RAW264.7 cells with G9a knockdown at 1 ug/ml upto 90 mins by immunoblot analysis. The class given is functional, cell-based. The settings on record: dose 1.0 µg/ml. The method, boiled down: as §1
Data set [11] deals with RAW264.7. The data set is described as follows: Upregulation of C-Myc protein expression in LPS tolerant mouse RAW264.7 cells at 10 uM upto 4 hrs in presence of LPS by immunoblot analysis. The class given is functional, cell-based.
Data set [12] concerns RAW264.7. The experiment in a line: Upregulation of C-Myc protein expression in LPS tolerant mouse RAW264.7 cells in presence of G9a/LPS at 10 uM upto 4 hrs by immunoblot analysis. Type of data set: functional, cell-based.
Data set [13] relates to RAW264.7. The experiment in a line: Upregulation of C-Myc protein expression in LPS tolerant mouse RAW264.7 cells with G9a knock down at 10 uM upto 4 hrs in presence of LPS by immunoblot analysis. Type of data set: functional, cell-based.

Calls of active or inactive are those of the source. No cut-off for these calls is given here. Where a SMILES comes first, the peptide text is derived from it. The star is where a group is joined. Cbz = O=C(OCc1ccccc1)*

For `COc1cc2c(NC3CCN(C(C)C)CC3)nc(C3CCCCC3)nc2cc1OCCCN1CCCC1`, the Activity result in the data set with RAW264.7 [1] is recorded as “Toxic”. For the same compound, the inhibition entry in data set [2], in [3], in data set [4], in data set [5], in data set [6] and in data set [7] was “Active” in each case.

Turning to `C[C@@H]1C[C@@H]([C@H](O)CC2CC(=O)NC(=O)C2)C(=O)[C@@H](C)C1`, in the data set with RAW264.7 [8], the outcome was inactive. Further, the result in the data set on RAW264.7 [9] and in the data set with RAW264.7 [10] was Active.

As for `CC(C)C[C@@H](C=O)NC(=O)[C@H](CC(C)C)NC(=O)[C@H](CC(C)C)NC(=O)OCc1ccccc1` (Cbz-Leu-Leu-Leu-aldehyde), the outcome in the data set with RAW264.7 [11] and in the data set with RAW264.7 [13] was Active. For the same compound, the result in the data set on RAW264.7 [12] was inactive.
